# According to ChEMBL document CHEMBL1143198, “Potent, nonpeptide inhibitors of human mast cell tryptase. Synthesis and biological evaluation of novel spirocyclic piperidine amide derivatives” (Bioorg Med Chem Lett, 2008):
# Calls of active or inactive are those of the source. No cut-off for these calls is given here.
# Columns and labels:
# Plasma = experiment: Drug level in sheep plasma; format: ADME, cell-free, Ovis aries
# Cavia porcellus [1] = experiment: Antiinflammatory activity in ovalbumin-sensitized guinea pig asthma model assessed as reduction in total lung resistance at 20 mg/kg, po BID for 3 days relative to control; format: functional; parameters: scale not given: the % may be the effect or the level left
# Summary of the method: (§1)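 Ovalbumin-sensitized guinea pigs received the benzoate salt orally at 20 mg/kg twice daily for 3 days, then once on Day 4 at 2 h before ovalbumin challenge.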
# Cavia porcellus [2] = experiment: Antiinflammatory activity in ovalbumin-sensitized guinea pig asthma model assessed as increase in dynamic lung compliance at 20 mg/kg, po BID for 3 days relative to control; format: functional; summary of the method: as §1
# Cavia porcellus [3] = experiment: Antiinflammatory activity in ovalbumin-sensitized guinea pig asthma model assessed as reduction in total WBC cell count at 20 mg/kg, po BID for 3 days relative to control; format: functional; parameters: scale not given: the % may be the effect or the level left; summary of the method: as §1
# Trypsin = Trypsin (Homo sapiens, UniProt P07477+P07478+P35030); experiment: Inhibition of human trypsin by chromogenic assay; format: protein assay
# [4] = Inhibition of human lung beta tryptase by chromogenic assay
# Homo sapiens [5] = species on record: Homo sapiens; experiment: Inhibition of human recombinant beta tryptase at 50 uM by chromogenic assay; details: in the assay text read “human lung beta tryptase” for “human recombinant beta tryptase”
# Summary of the method: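 A405 followed for 15 min at 22 °C after enzyme addition. Percent inhibition at 50 µM compared initial velocities with and without inhibitor.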
# [6] = target: Coagulation factor X (Homo sapiens) (UniProt P00742); experiment: Inhibition of factor 10a at 50 uM
# Chymase (Homo sapiens) = Chymase (Homo sapiens) (UniProt P23946); experiment: Inhibition of chymase at 50 uM
# [7] = target: Cathepsin G (Homo sapiens) (UniProt P08311); experiment: Inhibition of cathepsin G at 50 uM
# [8] = target: Prothrombin (Homo sapiens) (UniProt P00734); experiment: Inhibition of thrombin at 10 uM
# [9] = target: Plasminogen (Homo sapiens) (UniProt P00747); experiment: Inhibition of plasmin at 10 uM
# [10] = target: Tissue-type plasminogen activator (Homo sapiens) (UniProt P00750); experiment: Inhibition of tPA at 10 uM
# [11] = target: Coagulation factor VII (Homo sapiens) (UniProt P08709); experiment: Inhibition of factor 7a at 10 uM
# [12] = target: Plasma kallikrein (Homo sapiens) (UniProt P03952); experiment: Inhibition of kallikrein at 10 uM
# [13] = target: Urokinase-type plasminogen activator (Homo sapiens) (UniProt P00749); experiment: Inhibition of uPA at 10 uM
# [14] = Inhibition of streptokinase at 10 uM
# [15] = target: Neutrophil elastase (Homo sapiens) (UniProt P08246); experiment: Inhibition of human leukocyte elastase at 10 uM
# [16] = Inhibition of chymotrypsin at 10 uM
# Ovis aries [17] = experiment: Antiinflammatory activity in Ascaris suum-sensitized sheep asthma model assessed as blockade of late-phase airway response at 30 mg/kg, po BID after 8 hrs; format: functional, organism-based; parameters: dose 30 mg/kg
# Summary of the method: (§2)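 Conscious, antigen-sensitized allergic sheep were dosed by oral gavage with the benzoate salt at 30 mg/kg twice on Day 1, and on Day 2 at 2 h before antigen challenge. Airway resistance (SR_L) was monitored for 8 h after challenge: early phase 0–4 h, late phase 4–8 h. Airway hyper-reactivity to carbachol (PC₄₀₀) was measured at 24 h.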
# Ovis aries [18] = experiment: Antiinflammatory activity in Ascaris suum-sensitized sheep asthma model assessed as blockade of early-phase airway response at 30 mg/kg, po BID after 8 hrs; format: functional, organism-based; parameters: dose 30 mg/kg; summary of the method: as §2
# Ovis aries [19] = experiment: Antiinflammatory activity in Ascaris suum-sensitized sheep asthma model assessed as increase in airway hyperactivity at 30 mg/kg, po BID after 24 hrs relative to carbachol; format: functional, organism-based; parameters: dose 30 mg/kg; summary of the method: as §2
# Homo sapiens [20] = species on record: Homo sapiens; experiment: Ratio of IC50 for human trypsin to IC50 for human tryptase
# Summary of the method: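 Human lung β-tryptase: 1 nM, H-D-HHT-Ala-Arg-pNA 500 µM, Tris/Hepes/NaCl/PEG buffer, pH 7.4. Human pancreatic trypsin: 1.8 nM, N-α-Z-D-Arg-Gly-Arg-pNA 60 µM, 200 mM NaCl, 50 mM Hepes, 0.5% octyl glucoside, pH 7.4.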
# [21] = target: Amine oxidase [flavin-containing] A (Homo sapiens, UniProt P21397); experiment: Inhibition of monoamine oxidase A
# [22] = target: Amine oxidase [flavin-containing] B (Homo sapiens, UniProt P27338); experiment: Inhibition of monoamine oxidase B
# monoamine oxidase B = experiment: Stability in presence of monoamine oxidase B after 30 mins; format: ADME; details: read-out: Stability
# Summary of the method: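 The compound was tested as an MAO-B substrate, with parent remaining measured at 30 min. Benzylamine was run as a reference substrate.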
# [23] = Oral bioavailability in rat; format: ADME, organism-based; details: in vivo
# [24] = Cmax in orally dosed rat; format: ADME, organism-based; parameters: route oral; details: in vivo, po
# [25] = Half life in orally dosed rat; format: ADME, organism-based; details: in vivo, po
# Rattus norvegicus = experiment: Volume of distribution in orally dosed rat; format: ADME, organism-based; details: in vivo, po
# [26] = Oral bioavailability in dog; format: ADME, organism-based, Canis lupus familiaris; details: in vivo
# [27] = Cmax in orally dosed dog; format: ADME, organism-based, Canis lupus familiaris; parameters: route oral; details: in vivo, po
# [28] = Half life in orally dosed dog; format: ADME, organism-based, Canis lupus familiaris; details: in vivo, po
# Canis familiaris = experiment: Volume of distribution in orally dosed dog; format: ADME, organism-based, Canis lupus familiaris; details: in vivo, po
# [29] = Metabolic stability in human liver microsomes assessed as half life; format: ADME, Microsome
# [30] = Metabolic stability in human liver microsomes after 60 mins; format: ADME, Microsome; details: read-out: Stability
# Cytochrome P450 1A2 = Cytochrome P450 1A2 (Homo sapiens, UniProt P05177); experiment: Inhibition of human CYP1A2; format: ADME
# Summary of the method: (§3)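 IC50 for cytochrome P450 isozyme inhibition was measured in isolated human liver microsomes.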
# Cytochrome P450 2C9 = Cytochrome P450 2C9 (Homo sapiens, UniProt P11712); experiment: Inhibition of human CYP2C9; format: ADME; summary of the method: as §3
# Cytochrome P450 2D6 = Cytochrome P450 2D6 (Homo sapiens, UniProt P10635); experiment: Inhibition of human CYP2D6; format: ADME; summary of the method: as §3
# Cytochrome P450 2C19 = Cytochrome P450 2C19 (Homo sapiens, UniProt P33261); experiment: Inhibition of human CYP2C19; format: ADME; summary of the method: as §3
# Cytochrome P450 3A4 = Cytochrome P450 3A4 (Homo sapiens, UniProt P08684); experiment: Inhibition of human CYP3A4; format: ADME; summary of the method: as §3
# Chain of Coagulation factor VII (Homo sapiens) (P08709 61-212 limits assumed): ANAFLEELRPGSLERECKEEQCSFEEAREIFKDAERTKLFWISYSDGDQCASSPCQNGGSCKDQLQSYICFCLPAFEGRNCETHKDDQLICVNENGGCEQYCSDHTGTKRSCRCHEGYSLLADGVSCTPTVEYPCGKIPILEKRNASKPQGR
# Chain of Coagulation factor VII (Homo sapiens) (P08709 213-466 limits assumed): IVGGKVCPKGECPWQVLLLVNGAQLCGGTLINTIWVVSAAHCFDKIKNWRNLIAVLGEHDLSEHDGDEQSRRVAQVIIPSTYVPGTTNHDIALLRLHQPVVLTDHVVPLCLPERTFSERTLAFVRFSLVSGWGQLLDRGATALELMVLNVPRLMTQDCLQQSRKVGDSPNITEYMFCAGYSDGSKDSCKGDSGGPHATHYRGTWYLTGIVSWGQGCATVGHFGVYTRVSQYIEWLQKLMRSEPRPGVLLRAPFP
# Chain of Amine oxidase [flavin-containing] A (P21397 whole entry): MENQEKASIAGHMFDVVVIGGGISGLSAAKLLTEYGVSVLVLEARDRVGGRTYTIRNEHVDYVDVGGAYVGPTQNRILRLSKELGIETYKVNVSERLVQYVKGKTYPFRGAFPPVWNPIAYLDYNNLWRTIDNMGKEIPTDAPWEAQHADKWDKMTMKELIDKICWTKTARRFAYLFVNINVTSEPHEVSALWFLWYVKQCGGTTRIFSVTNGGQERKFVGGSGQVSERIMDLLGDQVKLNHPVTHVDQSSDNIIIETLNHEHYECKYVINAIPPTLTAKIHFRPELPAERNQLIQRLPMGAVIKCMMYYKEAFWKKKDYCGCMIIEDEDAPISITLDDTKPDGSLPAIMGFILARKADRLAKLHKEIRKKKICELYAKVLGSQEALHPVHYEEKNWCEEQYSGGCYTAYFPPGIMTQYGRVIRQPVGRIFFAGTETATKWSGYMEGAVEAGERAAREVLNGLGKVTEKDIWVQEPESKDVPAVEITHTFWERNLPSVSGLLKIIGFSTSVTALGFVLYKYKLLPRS
# Chain of Cytochrome P450 2D6 (P10635 whole entry): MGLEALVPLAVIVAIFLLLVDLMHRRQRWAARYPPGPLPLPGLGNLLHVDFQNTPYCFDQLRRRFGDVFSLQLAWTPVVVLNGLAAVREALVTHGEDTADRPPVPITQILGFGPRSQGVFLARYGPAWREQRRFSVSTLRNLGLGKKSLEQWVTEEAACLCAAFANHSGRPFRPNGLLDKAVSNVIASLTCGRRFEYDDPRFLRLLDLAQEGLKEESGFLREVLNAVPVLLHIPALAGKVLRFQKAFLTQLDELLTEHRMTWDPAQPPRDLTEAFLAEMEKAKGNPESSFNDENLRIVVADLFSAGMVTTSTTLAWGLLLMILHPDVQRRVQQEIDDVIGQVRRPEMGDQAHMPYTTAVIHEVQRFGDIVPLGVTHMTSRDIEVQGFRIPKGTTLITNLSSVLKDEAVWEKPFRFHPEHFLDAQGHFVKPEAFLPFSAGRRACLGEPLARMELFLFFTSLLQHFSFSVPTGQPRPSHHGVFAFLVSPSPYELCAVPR
# Chain of Amine oxidase [flavin-containing] B (P27338 whole entry): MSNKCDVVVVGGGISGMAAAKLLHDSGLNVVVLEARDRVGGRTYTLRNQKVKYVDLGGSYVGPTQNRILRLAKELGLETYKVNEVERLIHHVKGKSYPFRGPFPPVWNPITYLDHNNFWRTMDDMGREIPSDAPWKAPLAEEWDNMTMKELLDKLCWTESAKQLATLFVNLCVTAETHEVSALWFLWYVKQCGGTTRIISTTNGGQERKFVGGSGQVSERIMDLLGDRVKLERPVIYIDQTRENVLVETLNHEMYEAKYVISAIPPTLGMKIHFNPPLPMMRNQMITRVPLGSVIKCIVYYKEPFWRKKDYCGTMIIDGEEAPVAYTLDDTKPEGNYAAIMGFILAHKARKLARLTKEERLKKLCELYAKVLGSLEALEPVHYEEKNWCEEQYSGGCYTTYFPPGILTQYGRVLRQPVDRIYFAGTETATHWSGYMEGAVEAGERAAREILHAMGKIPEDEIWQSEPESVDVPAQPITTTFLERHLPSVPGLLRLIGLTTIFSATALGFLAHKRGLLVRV
# Chain of Cytochrome P450 2C19 (P33261 whole entry): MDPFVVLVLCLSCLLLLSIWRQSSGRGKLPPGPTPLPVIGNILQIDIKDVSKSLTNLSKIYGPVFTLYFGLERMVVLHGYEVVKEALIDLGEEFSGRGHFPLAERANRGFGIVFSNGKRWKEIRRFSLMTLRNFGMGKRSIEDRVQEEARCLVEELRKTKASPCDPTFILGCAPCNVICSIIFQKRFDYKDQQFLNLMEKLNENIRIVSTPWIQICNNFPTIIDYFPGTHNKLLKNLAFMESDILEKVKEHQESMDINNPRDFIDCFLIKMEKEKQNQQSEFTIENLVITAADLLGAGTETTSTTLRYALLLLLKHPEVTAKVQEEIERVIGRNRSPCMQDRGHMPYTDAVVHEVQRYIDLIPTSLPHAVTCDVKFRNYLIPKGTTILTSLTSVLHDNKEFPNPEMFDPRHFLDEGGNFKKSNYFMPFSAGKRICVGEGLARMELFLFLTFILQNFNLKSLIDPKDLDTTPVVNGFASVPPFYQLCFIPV
# Chain of Coagulation factor X (Homo sapiens) (P00742 41-179 limits assumed): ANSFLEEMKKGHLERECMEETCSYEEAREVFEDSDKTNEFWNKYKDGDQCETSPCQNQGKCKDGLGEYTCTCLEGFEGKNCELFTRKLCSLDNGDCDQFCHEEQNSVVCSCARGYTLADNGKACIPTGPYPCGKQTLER
# Chain of Coagulation factor X (Homo sapiens) (P00742 235-488 limits assumed): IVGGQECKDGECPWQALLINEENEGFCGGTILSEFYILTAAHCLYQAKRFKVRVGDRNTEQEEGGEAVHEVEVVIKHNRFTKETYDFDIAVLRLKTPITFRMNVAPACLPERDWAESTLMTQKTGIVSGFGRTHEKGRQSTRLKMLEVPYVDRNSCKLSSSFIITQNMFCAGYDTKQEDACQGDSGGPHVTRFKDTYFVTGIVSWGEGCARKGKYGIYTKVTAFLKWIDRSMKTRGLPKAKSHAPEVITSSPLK
# Chain of Plasma kallikrein (Homo sapiens) (P03952 20-390 limits assumed): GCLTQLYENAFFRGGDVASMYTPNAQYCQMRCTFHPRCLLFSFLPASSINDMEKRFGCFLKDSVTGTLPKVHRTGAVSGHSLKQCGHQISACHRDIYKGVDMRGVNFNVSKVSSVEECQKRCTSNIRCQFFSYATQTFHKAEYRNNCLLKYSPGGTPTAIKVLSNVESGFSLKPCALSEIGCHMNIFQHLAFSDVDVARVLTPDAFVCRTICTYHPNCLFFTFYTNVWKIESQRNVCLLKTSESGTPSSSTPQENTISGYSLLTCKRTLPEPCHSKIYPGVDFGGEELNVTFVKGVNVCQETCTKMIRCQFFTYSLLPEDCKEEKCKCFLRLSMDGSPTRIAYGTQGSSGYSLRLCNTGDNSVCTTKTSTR
# Chain of Plasma kallikrein (Homo sapiens) (P03952 391-638 limits assumed): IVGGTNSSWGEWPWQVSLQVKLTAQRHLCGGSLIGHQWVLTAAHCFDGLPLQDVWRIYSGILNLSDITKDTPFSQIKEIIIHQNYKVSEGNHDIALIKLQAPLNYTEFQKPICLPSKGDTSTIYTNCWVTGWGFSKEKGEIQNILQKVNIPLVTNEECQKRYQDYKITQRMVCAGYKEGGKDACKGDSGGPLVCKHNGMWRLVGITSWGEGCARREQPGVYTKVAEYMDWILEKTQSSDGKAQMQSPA
# Chain of Cytochrome P450 2C9 (P11712 whole entry): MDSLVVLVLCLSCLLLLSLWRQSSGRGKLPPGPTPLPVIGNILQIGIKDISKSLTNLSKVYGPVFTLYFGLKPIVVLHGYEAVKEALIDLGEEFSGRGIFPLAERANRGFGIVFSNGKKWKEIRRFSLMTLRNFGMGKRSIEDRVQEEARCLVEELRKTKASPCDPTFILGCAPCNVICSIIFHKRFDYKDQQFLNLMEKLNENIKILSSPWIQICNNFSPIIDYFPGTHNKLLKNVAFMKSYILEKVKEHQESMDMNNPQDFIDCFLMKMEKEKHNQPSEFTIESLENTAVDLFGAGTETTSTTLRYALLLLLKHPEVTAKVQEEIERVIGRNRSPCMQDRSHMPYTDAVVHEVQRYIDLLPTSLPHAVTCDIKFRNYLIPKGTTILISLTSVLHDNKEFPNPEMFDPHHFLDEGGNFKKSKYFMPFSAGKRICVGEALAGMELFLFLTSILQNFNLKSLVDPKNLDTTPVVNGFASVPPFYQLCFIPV
# Chain of Cytochrome P450 1A2 (P05177 whole entry): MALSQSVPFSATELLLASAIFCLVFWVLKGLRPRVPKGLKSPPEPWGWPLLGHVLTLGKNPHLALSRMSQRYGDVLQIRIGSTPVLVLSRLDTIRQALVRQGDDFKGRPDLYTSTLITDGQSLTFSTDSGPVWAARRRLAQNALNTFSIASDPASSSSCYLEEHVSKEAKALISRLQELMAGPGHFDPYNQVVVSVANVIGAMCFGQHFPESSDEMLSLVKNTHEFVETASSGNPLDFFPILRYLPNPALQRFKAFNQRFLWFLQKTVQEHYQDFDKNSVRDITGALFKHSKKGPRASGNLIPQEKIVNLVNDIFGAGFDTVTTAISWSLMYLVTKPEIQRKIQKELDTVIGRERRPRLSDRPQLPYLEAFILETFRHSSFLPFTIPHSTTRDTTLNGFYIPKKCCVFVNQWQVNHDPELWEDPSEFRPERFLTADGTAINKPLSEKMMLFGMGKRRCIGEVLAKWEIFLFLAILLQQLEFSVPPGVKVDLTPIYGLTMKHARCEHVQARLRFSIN
# Chain of Chymase (Homo sapiens) (P23946 whole entry): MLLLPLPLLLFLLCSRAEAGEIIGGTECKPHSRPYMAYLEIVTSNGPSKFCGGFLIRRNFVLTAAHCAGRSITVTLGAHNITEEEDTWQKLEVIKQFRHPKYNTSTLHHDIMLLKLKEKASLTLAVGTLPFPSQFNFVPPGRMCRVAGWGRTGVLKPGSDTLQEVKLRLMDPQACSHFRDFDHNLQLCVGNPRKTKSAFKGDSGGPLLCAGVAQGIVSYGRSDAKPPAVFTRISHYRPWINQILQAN
IC50 (Trypsin),IC50 [4],Ki [4],SMILES,other results
> 50000 nM,780 nM,,C/N=C(/N)c1ccc2c(c1)C1(CCN(C(=O)c3ccc(C#Cc4ccccc4)o3)CC1)CO2,
,13 nM,10 nM,CC(=O)N1C[C@H](O)C[C@H]1C(=O)NC(CCCNC(=N)N)C(=O)c1nc2ccccc2s1 (some centres not stated),
38000 nM,5.2 nM,3.4 nM,NCc1ccc2c(c1)C1(CCN(C(=O)c3ccc(C#Cc4ccccc4Cl)o3)CC1)CO2,
,,8.7 nM,NCc1cccc(C2CCN(C(=O)c3ccc(C#Cc4ccccc4)o3)CC2)c1,
47000 nM,82 nM,,NCc1ccc2c(c1)C1(CCN(C(=O)c3ccc(CCc4ccccc4)o3)CC1)CO2,
12000 nM,4.3 nM,3 nM,NCc1ccc2c(c1)C1(CCN(C(=O)c3ccc(C#Cc4ccccc4F)o3)CC1)CO2,
39000 nM,,,NC(=O)c1ccc2c(c1)C1(CCN(C(=O)c3ccc(C#Cc4ccccc4)o3)CC1)CO2,inhibition (Homo sapiens [5]): 29%
> 50000 nM,15 nM,,CC(=O)N1CC2(CCN(C(=O)c3ccc(C#Cc4ccccc4)o3)CC2)c2cc(CN)ccc21,
1400 nM,4.5 nM,,N=C(N)c1ccc2c(c1)C1(CCN(C(=O)c3ccc(C#Cc4ccccc4)o3)CC1)CO2,Ratio IC50 (Homo sapiens [20]): 300
5500 nM,13 nM,,COc1ccccc1C#Cc1ccc(C(=O)N2CCC3(CC2)COc2ccc(CN)cc23)o1,
18000 nM,,,NCc1ccc2c(c1)C1(CCN(C(=O)c3ccc(C#Cc4ccccc4)o3)CC1)CO2 [listing 2 of 2 here],Ki (Trypsin): 2500 nM; IC50 [21]: 23000 nM; IC50 [22]: 72000 nM; remaining at 0.5 h (monoamine oxidase B): 95%; bioavailability [23]: 100%; Cmax [24]: 1100 nM; half-life [25]: 7 h; Vd (Rattus norvegicus): 17 L/kg; bioavailability [26]: 65%; Cmax [27]: 900 nM; half-life [28]: 27 h; Vd (Canis familiaris): 16 L/kg; half-life [29]: > 1.67 h; remaining at 1 h [30]: 100%; IC50 (Cytochrome P450 1A2): > 20000 nM; IC50 (Cytochrome P450 2C9): > 20000 nM; IC50 (Cytochrome P450 2D6): > 20000 nM; IC50 (Cytochrome P450 2C19): > 20000 nM; IC50 (Cytochrome P450 3A4): > 20000 nM
> 50000 nM,1.8 nM,7.1 nM,CS(=O)(=O)N1CC2(CCN(C(=O)c3ccc(C#Cc4ccccc4)o3)CC2)c2cc(CN)ccc21,
,,31 nM,NCc1cccc(C2CCN(C(=O)c3ccc(C#Cc4ccccc4F)o3)CC2)c1,

# The next lines start with the molecule.
SMILES,IC50 (Trypsin),IC50 [4],Ki [4],other results
NCc1ccc2c(c1)C1(CCN(C(=O)c3ccc(C#Cc4ccccc4)o3)CC1)CO2.O=C(O)c1ccccc1,,,,concentration (Plasma): 400 nM; Activity (Cavia porcellus [1]): 90%; Activity (Cavia porcellus [2]): 65%; Activity (Cavia porcellus [3]): 20%
Cc1ccccc1C#Cc1ccc(C(=O)N2CCC3(CC2)COc2ccc(CN)cc23)o1,12000 nM,1.2 nM,4 nM,
NCc1ccc2c(c1)C1(CCN(C(=O)c3ccc(C#Cc4ccccc4)o3)CC1)CN2,> 50000 nM,23 nM,,
NCc1ccc2c(c1)C1(CCN(C(=O)c3ccc(-c4ccccc4)o3)CC1)CO2,8600 nM,28 nM,,
NCc1ccc2c(c1)C1(CCN(C(=O)c3ccc(C#Cc4ccccc4)o3)CC1)CN2S(=O)(=O)c1ccccc1,6700 nM,5.7 nM,16 nM,
CC(C)(C)c1ccc(C#Cc2ccc(C(=O)N3CCC4(CC3)COc3ccc(CN)cc34)o2)cc1,13000 nM,700 nM,,
N/N=C(\N)c1ccc2c(c1)C1(CCN(C(=O)c3ccc(C#Cc4ccccc4)o3)CC1)CO2,> 50000 nM,59 nM,,
NCc1ccc2c(c1)C1(CCN(C(=O)c3ccc(C#Cc4ccccc4)o3)CC1)CO2 [listing 1 of 2 here],,,,inhibition [6]: < 30%; inhibition (Chymase (Homo sapiens)): < 30%; inhibition [7]: < 30%; inhibition [8]: < 15%; inhibition [9]: < 15%; inhibition [10]: < 15%; inhibition [11]: < 15%; inhibition [12]: < 15%; inhibition [13]: < 15%; inhibition [14]: < 15%; inhibition [15]: < 15%; inhibition [16]: < 15%; Activity (Ovis aries [17]): Active; Activity (Ovis aries [18]): inactive; Activity (Ovis aries [19]): Active
NCc1ccc2c(c1)C1(CCN(C(=O)c3ccc(Sc4ccccc4)o3)CC1)CO2,9100 nM,90 nM,,
NCc1ccc2c(c1)C1(CCN(C(=O)c3ccc(C#Cc4ccc(O)cc4)o3)CC1)CO2,23000 nM,3200 nM,,
Cc1ccc(C#Cc2ccc(C(=O)N3CCC4(CC3)COc3ccc(CN)cc34)o2)cc1,13000 nM,8.3 nM,,
NCc1ccc2c(c1)C1(CC2)CCN(C(=O)c2ccc(C#Cc3ccccc3)o2)CC1,7700 nM,3.1 nM,,
